An excerpt weighted towards active compounds, which were near 2.3% of everything screened.
PLAP act = activates human placental alkaline phosphatase. purified PLAP enzyme, luminescent substrate read-out; hits give high values. activation fold at 20 µM. actives 1.2% (n = 96,000). AID 696; in the data active = activation fold above about 2
Ecoli WT expand = E. coli BW25113 growth inhibition, expanded screen. growth inhibition, % at 100 µM. OD600 absorbance. actives 0.15% (n = 98,000). AID 710;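 active = growth inhibition above about 50% at one test dose, limit read from the data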;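 also: growth measured after 20 h incubation at 37 °C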
HePTP inh = human HePTP phosphatase inhibition. inhibition, % at 20 µM. actives 0.64% (n = 110,000). recombinant HePTP phosphatase activity, OD absorbance. AID 521; in the data active = inhibition above about 50%
Target sequence (P35236 whole entry, looked up): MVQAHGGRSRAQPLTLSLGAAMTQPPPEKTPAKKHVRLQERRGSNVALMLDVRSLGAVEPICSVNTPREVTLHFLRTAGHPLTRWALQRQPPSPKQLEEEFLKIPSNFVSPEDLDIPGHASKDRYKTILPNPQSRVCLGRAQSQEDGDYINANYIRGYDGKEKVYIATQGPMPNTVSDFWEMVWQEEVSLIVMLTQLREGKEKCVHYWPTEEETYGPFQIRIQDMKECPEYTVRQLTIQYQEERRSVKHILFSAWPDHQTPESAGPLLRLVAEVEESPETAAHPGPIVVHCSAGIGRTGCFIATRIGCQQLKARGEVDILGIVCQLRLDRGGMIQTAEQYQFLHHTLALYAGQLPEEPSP
tolC growth inh = E. coli tolC mutant growth inhibition; E. coli BW25113 tolC mutant growth, OD615; growth inhibition, % at 10 µM (by protocol); actives 2.2% (n = 65,000);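 active = growth inhibition at or above a cutoff equal to the mean over every tested compound plus 3 SD, cut at about 60% in these data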;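 also: growth measured after 20 h incubation at 37 °C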
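test system = E. coli BW25113 ΔtolC::kan bacteria | medium = LB with kanamycin 50 µg/mL | signal = OD at 615 nm | schedule = 37 °C, 20 h exposure | evaluation = % inhibition of E. coli growth | compound dosing = one dose of 10 µM final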
AP ELISA ortho = alternative pathway complement inhibition, orthogonal assay; Human serum alternative complement pathway, LPS-coated ELISA, C3 deposition; tested in compound mixtures; inhibition, % at 5 µM; actives 0.08% (n = 62,000); AID 1235;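 active = inhibition above 30% in each of the two pooled mixtures holding the compound, so the lower value exceeds 30%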
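Assay system: human serum alternative complement pathway, C3 deposition on LPS-coated wells; Dosing: 5 µM per compound in ten-compound mixtures; Detection: Anti-C3 ELISA, OD 450 nm; Buffer or medium: Mg2+-EGTA GVB++ buffer containing human serum at 1:15 dilution; Timing: 1 h at 37 °C; Replication: two different pools per compound.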
Each line names hits and unclear results; the compound was inactive in the other large screens.

CCOC(=O)Cn1c(=O)oc2cc(S(=O)(=O)NCc3ccccn3)ccc21	PLAP act 2
CC(C)Cc1cc(C(=O)Nc2sc3c(c2C#N)CCC3)no1	none (no result: HePTP inh, tolC growth inh, AP ELISA ortho)
COc1ccc(Cn2nnnc2C(C(C)C)N2CCc3ccccc32)cc1 (centres undefined)	tolC growth inh 72.6
O=P(Cc1nnco1)(c1ccccc1)c1ccccc1	PLAP act 2.1 (no result: AP ELISA ortho)
Cc1cc(C(=O)CSc2n[nH]c(N)n2)c(C)n1-c1cc(F)ccc1F	PLAP act 2.4
Cc1cccc(N2CCN(Cc3oc(CO)cc(=O)c3O)CC2)c1C	PLAP act 2.2 (no result: HePTP inh, tolC growth inh, AP ELISA ortho)
Cc1ccnc(N2CCC(C(=O)Nc3ccc(Oc4ccccc4)cc3)CC2)n1	none
CC(=O)Nc1ccc(N=Cc2ccncc2)cc1	none (no result: PLAP act, Ecoli WT expand, tolC growth inh, AP ELISA ortho)
Cc1cc(C(=O)CSc2n[nH]c(N)n2)c(C)n1C1CC1	none (no result: HePTP inh, tolC growth inh, AP ELISA ortho)
CC(=Nc1ccc(O)cc1)c1sc2ccccc2c1O	tolC growth inh 100.0
NC(=O)c1c(NC(NC(=O)c2ccco2)C(=O)c2ccc(Cl)cc2)sc2c1CCCC2 (centres undefined)	none (no result: HePTP inh, tolC growth inh, AP ELISA ortho)
Cc1nnc2n1NC(c1ccc(Cl)cc1)C(C(=O)N(C)C1CCCCC1)S2 (centres undefined)	PLAP act 2.2
CCc1nc(SCC(=O)NNC(=O)C2CCCCC2)c2ccccc2n1	none (no result: HePTP inh, tolC growth inh, AP ELISA ortho)
CCOc1cc(/C=N/NC(=O)C(=O)Nc2ccccc2OC)ccc1O	none (no result: PLAP act, Ecoli WT expand, tolC growth inh, AP ELISA ortho)
Cc1cccnc1NCc1ccc(O)c2ncccc12	PLAP act 2.6
Cc1ccc2c(c1)n([O-])c1c([n+]2=O)CCCC1	none (no result: HePTP inh, tolC growth inh, AP ELISA ortho)
O=C(N/N=C\c1ccccn1)C1COc2cc3ccccc3cc2O1 (centres undefined)	PLAP act 2 (no result: HePTP inh, tolC growth inh, AP ELISA ortho)
C=CCN1C(=O)/C(=C2\SC(=S)N(Cc3ccccc3)C2=O)c2ccccc21	none (no result: PLAP act, Ecoli WT expand, tolC growth inh, AP ELISA ortho)
COc1ccc(CC(=O)N(c2ccccc2)c2ccccc2)cc1OC	none (no result: PLAP act, Ecoli WT expand, tolC growth inh, AP ELISA ortho)
COc1ccc(C(=O)N=Nc2c(O)n(CN3CCCC3)c3ccc(Br)cc23)cc1	none (no result: PLAP act, Ecoli WT expand, tolC growth inh, AP ELISA ortho)
Cc1ccc(-c2cc(C(=O)NCc3ccc4c(c3)OCO4)[nH]n2)c(O)c1C	none
Cc1noc(C)c1C(=O)Nc1sc(C)c(-c2ccccc2)c1C#N	tolC growth inh 97.3
Cc1nnc2n1NC(c1ccc(Cl)cc1)C(C(=O)N1CCC(C)CC1)S2 (centres undefined)	none
CC(=O)NC1CCN(C(=O)N2CCCC2)CC1	AP ELISA ortho 37.2
Cc1nc(SCC(=O)c2ccc(F)cc2)n[nH]1	PLAP act 2.3
Cc1cc(C(=O)OCc2nc3ccccc3s2)c(C)o1	tolC growth inh 100
S=c1[nH]nc2c3c4c(sc3n3c(=S)[nH]nc3n12)CCC4	HePTP inh 101.2 (no result: PLAP act, Ecoli WT expand, tolC growth inh, AP ELISA ortho)
Cc1cc(Cl)c(S(=O)(=O)N2CCCCCC2)cc1OCC(=O)NC1CCCCC1	PLAP act 2 (no result: HePTP inh, tolC growth inh, AP ELISA ortho)
CCn1c2ccccc2c2cc(NC(=O)c3ccc(OC)cc3OC)ccc21	none (no result: PLAP act, Ecoli WT expand, tolC growth inh, AP ELISA ortho)
Cc1ccc(C(=O)c2ccc(Br)c([N+](=O)[O-])c2)cc1	none (no result: PLAP act, Ecoli WT expand, tolC growth inh, AP ELISA ortho)
CCN1C(=O)/C(=c2/s/c(=C3\C=Cc4ccccc4N3CC)c(=O)n2CC)SC1=S	none (no result: PLAP act, Ecoli WT expand, tolC growth inh, AP ELISA ortho)
CCOC(=O)c1ccc(NC2=NC3(CCCCC3)N=C(N)N2)cc1	none (no result: PLAP act, Ecoli WT expand, tolC growth inh, AP ELISA ortho)
O=C1C(=O)N(CC2CCCO2)C(c2ccc([N+](=O)[O-])cc2)/C1=C(/O)c1ccccc1 (centres undefined)	none (no result: PLAP act, Ecoli WT expand, tolC growth inh, AP ELISA ortho)
N#CC1=C(N)N(c2ccccc2)C(c2cccc([N+](=O)[O-])c2)C1(C#N)C#N (centres undefined)	none (no result: HePTP inh, tolC growth inh, AP ELISA ortho)
O=C(NCc1ccco1)c1cc(-c2ccccc2)nc2ccccc12	none (no result: tolC growth inh, AP ELISA ortho)
O=C(Nc1ccc(Cl)c(Cl)c1)c1cc2ccccc2o1	none (no result: PLAP act, Ecoli WT expand, tolC growth inh, AP ELISA ortho)
Cc1cc(N2CCCCC2)n2ncc(-c3ccccc3)c2n1	tolC growth inh 75
Clc1ccc(Cl)c(-c2nn3c(COc4ccccc4)nnc3s2)c1	tolC growth inh 96
CCOC(=O)COc1ccc2oc(C)c(C(=O)OC(C)C)c2c1	none (no result: PLAP act, Ecoli WT expand, tolC growth inh, AP ELISA ortho)
O=C1NC(=S)S/C1=C/c1ccc(OCc2cccc(C(=O)O)c2)cc1	none (no result: PLAP act, Ecoli WT expand, tolC growth inh, AP ELISA ortho)
Cc1ccc2c(c1C)NC(C(=O)O)C1CC=CC21 (centres undefined)	none (no result: HePTP inh)
Oc1ccccc1-c1nc(NCC2CCCO2)c2ccccc2n1 (centres undefined)	tolC growth inh 66.0
N#C/C(=C\c1ccc(-c2ccc(Br)cc2)o1)C(=O)N1CCCCC1	none (no result: PLAP act, Ecoli WT expand, tolC growth inh, AP ELISA ortho)
Nc1cccc2nc3ccccc3cc12	Ecoli WT expand 57.0 (no result: HePTP inh, tolC growth inh, AP ELISA ortho)
Cc1ccc(C(=O)NNC(=O)C2CCN(Cc3ccccc3)CC2)cc1	PLAP act 2.1 (no result: HePTP inh, tolC growth inh, AP ELISA ortho)
O=C1NC(=S)N/C1=C/c1ccc(OCc2cccc(C(=O)O)c2)cc1	HePTP inh 103.1 (no result: PLAP act, Ecoli WT expand, tolC growth inh, AP ELISA ortho)
Cc1oc(-c2ccccc2F)nc1CN1CCC(C(=O)NC2CCCc3ccccc32)CC1 (centres undefined)	PLAP act 2 (no result: HePTP inh, tolC growth inh, AP ELISA ortho)

High-throughput results as filed in PubChem BioAssay.
